Reference: ChEMBL document CHEMBL1629704, “Inhibition of dengue virus by an ester prodrug of an adenosine analog” (Antimicrob Agents Chemother, 2010)
pEC50: −log10 of the molar value.

Key:
dengue virus type 2 [1] = test: Antiviral activity against Dengue virus 2 MY10340 infected in human A549 cells by CFI assay; format: functional, organism-based
In short: (§1)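 CFI assay: A549 cells seeded 2 × 10^4/well, infected next day (MOI 0.3 for DENV-2) with compound-virus mixture for 1 h, then refed with compound-containing medium. On day 2 cells were methanol-fixed at 4°C and intracellular E protein detected by ELISA (4G2 primary, HRP anti-mouse secondary). EC50 is the average of two independent experiments.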

Mus musculus = test: AUC (0 to infinity) in CD-1 mouse at 25 mg/kg, po by LC-MS-MS analysis; format: ADME, organism-based, Plasma; parameters: time infinity, dose 25 mg/kg, route oral; conditions: in vivo
In short: (§2)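 Female CD-1 mice dosed orally at 25 mg/kg, formulated at 2.5 mg/ml in 0.1 N HCl (1.5 equimolar), pH 3.5 with NaOH, topped off with 100 mM citrate pH 3.5. Blood taken from three animals per time point, 0.08–24 h. Plasma acetonitrile-methanol-acetic acid extract analysed by LC-MS-MS (LLOQ 9.2 ng/ml). Mean profile fitted noncompartmentally; F from dose-corrected p.o./i.v. AUC.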

dengue virus type 4 = test: Antiviral activity against Dengue virus 4 MY22713 infected in human A549 cells by CFI assay; format: functional, organism-based; in short: as §1
[2] = Clearance in CD-1 mouse at 5 mg/kg, iv by LC-MS-MS analysis; format: ADME, organism-based; parameters: dose 5 mg/kg, route intravenous; conditions: in vivo
In short: (§3)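 Female CD-1 mice, single i.v. injection of 5 mg/kg (1 mg/ml) in pH 3.5 HCl/citrate formulation. Blood from three animals at 0.02–24 h; heparinized plasma extracted and quantified by LC-MS-MS (LLOQ 9.2 ng/ml). Noncompartmental analysis of the mean concentration-time profile.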

dengue virus type 2 [3] = test: Antiviral activity against Dengue virus 2 NGC infected in human A549 cells after 2 days by CFI assay in presence of 40 mg/ml human serum albumin and 2 mg/ml alpha-1-acid glycoprotein; format: functional, organism-based; conditions: A549, 48 h
In short: (§4)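 Modified CFI: A549 cells infected with DENV-2 New Guinea C (MOI 0.3) for 1 h without compound. Inoculum then replaced with medium containing compound dilutions plus the stated HSA and/or AGP. On day 2, cells methanol-fixed and intracellular E protein detected by ELISA (4G2 primary, HRP anti-mouse secondary); EC50 derived.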

[4] = Volume of distribution at steady state Wistar rat at 5.9 mg/kg, iv by LC-MS-MS analysis; format: ADME, organism-based; parameters: dose 5.9 mg/kg, route intravenous; conditions: in vivo, read-out: Vdss
In short: (§5)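 Female Wistar rats given 5.9 mg/kg i.v. in pH 3.5 HCl/citrate formulation. Serial blood from groups of three rats, 0.17–48 h. Heparinized plasma extracted with acetonitrile-methanol-acetic acid, LC-MS-MS quantification (LLOQ 9.2 ng/ml); noncompartmental analysis of mean profile.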

dengue virus type 2 [5] = test: Antiviral activity against Dengue virus 2 NGC infected in human A549 cells by CFI assay; format: functional, organism-based; in short: as §1
[6] = Cmax in CD-1 mouse at 25 mg/kg, po by LC-MS-MS analysis; format: ADME, organism-based; parameters: dose 25 mg/kg, route oral; conditions: in vivo; in short: as §2
[7] = Half life in Wistar rat at 5.9 mg/kg, iv by LC-MS-MS analysis; format: ADME, organism-based; parameters: dose 5.9 mg/kg, route intravenous; conditions: in vivo; in short: as §5
dengue virus type 2 [8] = test: Antiviral activity against Dengue virus 2 NGC infected in human PBMC cells by plaque assay; format: functional, organism-based
A549 [9] = test: Cytotoxicity against human A549 cells up to 12.5 uM after 48 hrs by MTT assay; format: functional, cell-based
dengue virus type 3 = test: Antiviral activity against Dengue virus 3 MY22366 infected in human A549 cells by CFI assay; format: functional, organism-based; in short: as §1
[10] = Half life in CD-1 mouse at 5 mg/kg, iv by LC-MS-MS analysis; format: ADME, organism-based; parameters: dose 5 mg/kg, route intravenous; conditions: in vivo; in short: as §3
dengue virus type 1 = test: Antiviral activity against Dengue virus 1 MY10245 infected in human A549 cells by CFI assay; format: functional, organism-based; in short: as §1
[11] = Oral bioavailability in CD-1 mouse at 25 mg/kg by LC-MS-MS analysis; format: ADME, organism-based; conditions: in vivo; in short: as §2
Rattus norvegicus = test: AUC (0 to infinity) in Wistar rat at 24.8 mg/kg, po by LC-MS-MS analysis; format: ADME, organism-based, Plasma; parameters: time infinity, dose 24.8 mg/kg, route oral; conditions: in vivo
In short: (§6)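 Female Wistar rats, fasted overnight until 4 h post-dose, given 24.8 mg/kg orally in pH 3.5 HCl/citrate solution. Serial blood sampling from groups of three, 0.17–48 h. Plasma quantified by LC-MS-MS (LLOQ 9.2 ng/ml). Noncompartmental fit of mean profile; bioavailability from dose-corrected AUC ratio versus i.v.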

[12] = Tmax in CD-1 mouse at 25 mg/kg, po by LC-MS-MS analysis; format: ADME, organism-based; parameters: dose 25 mg/kg, route oral; conditions: in vivo; in short: as §2
dengue virus type 2 [13] = test: Antiviral activity against Dengue virus 2 NGC infected in human A549 cells after 2 days by CFI assay in presence of 2 mg/ml alpha-1-acid glycoprotein; format: functional, organism-based; conditions: A549, 48 h; in short: as §4
[14] = Clearance in Wistar rat at 5.9 mg/kg, iv by LC-MS-MS analysis; format: ADME, organism-based; parameters: dose 5.9 mg/kg, route intravenous; conditions: in vivo; in short: as §5
[15] = Volume of distribution in CD-1 mouse at 5 mg/kg, iv by LC-MS-MS analysis; format: ADME, organism-based; parameters: dose 5 mg/kg, route intravenous; conditions: in vivo; in short: as §3
A549 [16] = test: Cytotoxicity against human A549 cells at >= 25 uM after 48 hrs by MTT assay; format: cell-based; conditions: a549, 48 h
[17] = Tmax in Wistar rat at 24.8 mg/kg, po by LC-MS-MS analysis; format: ADME, organism-based; parameters: dose 24.8 mg/kg, route oral; conditions: in vivo; in short: as §6
[18] = Oral bioavailability in Wistar rat at 24.8 mg/kg by LC-MS-MS analysis; format: ADME, organism-based; conditions: in vivo; in short: as §6
[19] = Cmax in Wistar rat at 24.8 mg/kg, po by LC-MS-MS analysis; format: ADME, organism-based; parameters: dose 24.8 mg/kg, route oral; conditions: in vivo; in short: as §6
A549 [20] = test: Cytotoxicity against human A549 cells up to 25 uM after 48 hrs by MTT assay; format: functional, cell-based
dengue virus type 2 [21] = test: Antiviral activity against Dengue virus 2 NGC infected in human A549 cells after 2 days by CFI assay in presence of 40 mg/ml human serum albumin; format: functional, organism-based; conditions: A549, 48 h; in short: as §4

SMILES: C#C[C@@]1(O)[C@H](O)[C@@H](CO)O[C@H]1n1cc(C(N)=O)c2c(N)ncnc21
- pEC50 (dengue virus type 2 [1]): 5.79
- AUC (Mus musculus): 0.42 µM·h
- pEC50 (dengue virus type 4): 5.16
- clearance [2]: 21.9 mL/min/kg
- pEC50 (dengue virus type 2 [3]): 5.33
- Vd [4]: 2.71 L/kg
- pEC50 (dengue virus type 2 [5]): 5.58
- Cmax [6]: 270 nM
- half-life [7]: 8.33 h
- pEC50 (dengue virus type 2 [8]): 5.30
- Activity (A549 [9]): Not toxic
- pEC50 (dengue virus type 3): 5.71
- half-life [10]: 1.31 h
- pEC50 (dengue virus type 1): 5.64
- bioavailability [11]: 1%
- AUC (Rattus norvegicus): 3.15 µM·h
- Tmax [12]: 1 h
- pEC50 (dengue virus type 2 [13]): 5.60
- clearance [14]: 8.98 mL/min/kg
- Vd [15]: 0.26 L/kg
- Activity (A549 [16]): Non-toxic
- Tmax [17]: 0.17 h
- bioavailability [18]: 2%
- Cmax [19]: 270 nM
- Activity (A549 [20]): Not toxic
- pEC50 (dengue virus type 2 [21]): 5.32
